Experimental data taken from ChEMBL document CHEMBL4000167, “Chlorotheolides A and B, Spiroketals Generated via Diels-Alder Reactions in the Endophytic Fungus Pestalotiopsis theae” (J Nat Prod, 2016).
Activity calls are given as the source filed them. No cut-off for these calls is given here.

What was measured:
MCF7 = assay: Antiproliferative activity against human MCF7 cells at 20 ug/ml after 48 hrs by MTS assay; format: functional, cell-based
How it was run: (§1)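 Cells seeded at (2−5) × 10^3 per well in 96-well plates and allowed to attach overnight. Medium was then replaced with medium containing test compound by serial dilution from 100 mM DMSO stocks, or 0.1% DMSO, with cisplatin as positive control. Incubation was 48 h at 37 °C in 5% CO2, then MTS was added for 90 min at 37 °C. Absorbance read at 490 nm; triplicate.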

HeLa [1] = assay: Antiproliferative activity against human HeLa cells at 20 ug/ml after 48 hrs by MTS assay; format: functional, cell-based; how it was run: as §1
HeLa [2] = assay: Induction of autophagy in human HeLa cells assessed as effect on ratio of SQSTM1/p62 to actin at 15 uM after 2 hrs by immunoblot method relative to control; format: functional
How it was run: (§2)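 Lysis used Triton X-100/glycerol buffer: 50 mM Tris-HCl pH 7.4, 4 mM EDTA, 2 mM EGTA, 1 mM DTT, 1% Triton X-100, 1% SDS and protease inhibitors. Lysates were run on SDS-PAGE, blotted to PVDF and detected by HRP secondaries with ECL. p62/actin ratio calculated.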

HeLa [3] = assay: Induction of autophagy in human HeLa cells assessed as effect on ratio of SQSTM1/p62 to actin at 20 uM after 2 hrs by immunoblot method relative to control; format: functional; how it was run: as §2
HeLa [4] = assay: Induction of autophagy in human HeLa cells assessed as effect on ratio of LC3-2 to actin at 20 uM after 2 hrs in presence of chloroquine by immunoblot method relative to control; format: functional
How it was run: (§3)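 Lysis in Tris-HCl pH 7.4 buffer with EDTA, EGTA, DTT, 1% Triton X-100, 1% SDS and protease inhibitors. SDS-PAGE, PVDF transfer, HRP secondary antibodies, ECL detection. LC3-II band expressed as a ratio to actin.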

HeLa [5] = assay: Induction of autophagy in human HeLa cells assessed as effect on ratio of SQSTM1/p62 to actin at 10 uM after 2 hrs in presence of chloroquine by immunoblot method relative to control; format: functional; how it was run: as §2
HeLa [6] = assay: Induction of autophagy in human HeLa cells assessed as effect on ratio of LC3-2 to actin at 20 uM after 2 hrs by immunoblot method relative to control; format: functional; how it was run: as §3
HeLa [7] = assay: Induction of autophagy in human HeLa cells assessed as effect on ratio of SQSTM1/p62 to actin at 20 uM after 2 hrs in presence of chloroquine by immunoblot method relative to control; format: functional; how it was run: as §2
HeLa [8] = assay: Induction of autophagy in human HeLa cells assessed as effect on ratio of SQSTM1/p62 to actin at 1 uM after 2 hrs by immunoblot method relative to control; format: functional; how it was run: as §2
HeLa [9] = assay: Induction of autophagy in human HeLa cells assessed as effect on ratio of LC3-2 to actin at 1 uM after 2 hrs by immunoblot method relative to control; format: functional; how it was run: as §3
HeLa [10] = assay: Induction of autophagy in human HeLa cells assessed as effect on ratio of LC3-2 to actin at 10 uM after 2 hrs by immunoblot method relative to control; format: functional; how it was run: as §3
HeLa [11] = assay: Induction of autophagy in human HeLa cells assessed as increase in punctate LC3 accumulation at 10 uM after 2 hrs in presence of chloroquine by immunofluorescence method; format: functional, cell-based
How it was run: (§4)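 They were fixed in 4% paraformaldehyde and permeabilized in Ca/Mg-free PBS with 0.1% Triton X-100 and 0.5% BSA. Staining used anti-LC3 and Alexa Fluor secondaries, with DAPI mounting. LC3 puncta were counted by fluorescence microscopy.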

HeLa [12] = assay: Induction of autophagy in human HeLa cells assessed as increase in punctate LC3 accumulation at 10 uM after 2 hrs by immunofluorescence method; format: functional, cell-based; how it was run: as §4
HeLa [13] = assay: Induction of autophagy in human HeLa cells assessed as effect on ratio of LC3-2 to actin at 10 uM after 2 hrs in presence of chloroquine by immunoblot method relative to control; format: functional; how it was run: as §3
HeLa [14] = assay: Induction of autophagy in human HeLa cells assessed as accumulation of membrane vacuoles at 10 uM at 2 hrs by transmission electron microscopic method; format: functional, cell-based
How it was run: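 HeLa cells treated with 10 μM for 2 h, then washed in PBS, trypsinized and pelleted. Pellets fixed in 4% paraformaldehyde at 4 °C overnight and postfixed in 1% OsO4 in cacodylate buffer for 1 h at RT. They were then dehydrated in ethanol, rinsed in propylene oxide and embedded in Spurr resin. Thin sections examined by TEM.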

HeLa [15] = assay: Induction of autophagy in human HeLa cells assessed as effect on ratio of SQSTM1/p62 to actin at 10 uM after 2 hrs by immunoblot method relative to control; format: functional; how it was run: as §2
HeLa [16] = assay: Induction of autophagy in human HeLa cells assessed as effect on ratio of SQSTM1/p62 to actin at 1 uM after 2 hrs in presence of chloroquine by immunoblot method relative to control; format: functional; how it was run: as §2
HeLa [17] = assay: Induction of autophagy in human HeLa cells assessed as effect on ratio of LC3-2 to actin at 1 uM after 2 hrs in presence of chloroquine by immunoblot method relative to control; format: functional; how it was run: as §3

Structure (SMILES): COC(=O)C1=CC(OC)=C(Cl)C(=O)C12OC(=O)c1c(O)cc(C)cc1O2 (stereo not given)
- inhibition (MCF7): inactive
- inhibition (HeLa [1]): inactive

Structure (SMILES): CCN(CC)CCCC(C)Nc1ccnc2cc(Cl)ccc12 (stereo not given) [CHLOROQUINE]
- fold change (FC) (HeLa [2]): 1.8

Structure (SMILES): C=C(C(=O)O)[C@@H](CCCCCCCC)C(=O)O
- inhibition (MCF7): inactive
- inhibition (HeLa [1]): inactive

Structure (SMILES): CCCCCCCC1=COC(=O)[C@]12C[C@]1(C(=O)OC)C=C(OC)[C@@]2(Cl)C(=O)[C@]12OC(=O)c1c(O)cc(C)cc1O2
- fold change (FC) (HeLa [3]): 2.84
- fold change (FC) (HeLa [4]): 10.86
- fold change (FC) (HeLa [5]): 2.19
- fold change (FC) (HeLa [6]): 2.9
- fold change (FC) (HeLa [7]): 1.94
- fold change (FC) (HeLa [8]): 2.76
- fold change (FC) (HeLa [9]): 1.03
- fold change (FC) (HeLa [10]): 0.79
- Activity (HeLa [11]): Active
- Activity (HeLa [12]): Active
- fold change (FC) (HeLa [13]): 12.53
- Activity (HeLa [14]): Active
- fold change (FC) (HeLa [15]): 3.61
- fold change (FC) (HeLa [16]): 2.84
- fold change (FC) (HeLa [17]): 10.98
